High-throughput results as filed in PubChem BioAssay.
SIAE primary: inhibitors of human sialic acid acetylesterase SIAE. Q9HAT2. AID 1053197. inhibition, % at 9.66 µM. 0.69% of 370,000 active. SIAE FP-Rh probe binding, fluorescence polarization;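 active means inhibition above a cutoff: mean of compounds within the control limits plus 3 SD of those, cut at about 17% in these data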;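 further: 0% = plate median of compound wells and 100% = probe without SIAE protein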
TCR CD3 inh: inhibitors of human TCR-CD3 interaction. inhibition, % at 9.4 µM. TAMRA-labeled TCR probe fluorescence, biochemical. 0.37% of 360,000 active; in the data active means inhibition above about 19%;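 further: recombinant mutant TCR 2C K166C tagged with TAMRA read by polarization; 0% = receptor in buffer alone and 100% = receptor with positive control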
PRMT1 FP inh: inhibitors of human PRMT1; Q99873; recombinant PRMT1, activity-based probe fluorescence polarization; inhibition, % at 2.79 µM; 1.3% of 370,000 active; AID 652257;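 active means inhibition above about 21% made by adding two undisclosed values, limit read from the data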
rCAG binder: r(CAG) repeat RNA binding. inhibition, % at 3 µM. TO-PRO-1 dye displacement fluorescence. 1.3% of 370,000 active. AID 651821;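 active means inhibition above the plate cutoff, the mean of all test compounds on that plate plus 3 SD, cut at about 35% in these data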;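 further: 0% = DMSO alone and 100% = 100 µM mitoxantrone as full dye displacement; higher means more dye released from RNA so lower well fluorescence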
ABHD4 inh: inhibitors of mouse ABHD4; inhibition, % at 8.92 µM; Q8VD66; purified mABHD4, FP-Rh probe fluorescence polarization; 0.54% of 370,000 active; AID 720543;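 active means inhibition exceeding the mean over every tested compound plus 3 SD, cut at about 30% in these data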;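 further: 0% = plate median of compound wells and 100% = S159A mutant with DMSO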
Target sequence (Q8VD66 whole entry, looked up): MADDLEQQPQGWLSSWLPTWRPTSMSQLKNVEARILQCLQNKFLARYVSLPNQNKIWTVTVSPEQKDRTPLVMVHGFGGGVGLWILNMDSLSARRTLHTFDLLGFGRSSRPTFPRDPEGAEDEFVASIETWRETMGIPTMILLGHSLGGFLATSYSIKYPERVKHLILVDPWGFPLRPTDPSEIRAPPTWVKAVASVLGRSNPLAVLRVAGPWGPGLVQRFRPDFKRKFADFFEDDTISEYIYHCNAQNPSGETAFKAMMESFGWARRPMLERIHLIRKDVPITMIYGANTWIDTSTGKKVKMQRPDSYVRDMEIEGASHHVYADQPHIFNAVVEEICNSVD
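Assay system: mABHD4 protein; medium: HEPES pH 7.0, NaCl, Pluronic buffer; dosing: 8.92 µM, single dose; schedule: 45 min + 60 min at 25 °C; signal: FP readout, ex 525 nm / em 598 nm; read-out: normalized percent inhibition of probe labeling; repeats: single replicate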
PRMT1 inh conf: PRMT1 (human) inhibition, FP confirmation; shares compounds with PRMT1 FP inh; recombinant His-PRMT1, activity-based probe fluorescence polarization; inhibition, % at 2.79 µM; 42% of 3,300 active;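 active means mean inhibition across replicates above the hit cutoff derived for the earlier primary screen, cut at about 22% in these data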
* hit, by the source's call; · = no result shown. Rows were chosen to be rich in hits. Some 3.3% of all compounds tested hit in one or more screens of this group.

SMILES	SIAE primary	TCR CD3 inh	PRMT1 FP inh	rCAG binder	ABHD4 inh	PRMT1 inh conf
CCOc1ccc(/C=C/C2=Cc3c(sc(NC(=O)CSc4n[nH]c(N)n4)c3C#N)C(C)(C)C2)cc1	-14.0	-2.5	33.1*	43.2*	-26.6	9.1
CS(=O)(=O)c1ncc(Cl)c(C(=O)Nc2ccc3ccccc3c2)n1	5.8	-3.9	50.1*	3.8	-4.9	35.1*
O=C1CC(N2CCC(C(=O)N3CCCCC3)CC2)C(=O)N1 (stereo unspecified)	3.0	-2.3	61.8*	-0.2	-5.4	7.0
Cc1ccc(Cc2c(-c3ccco3)nc3ccc(Br)cn23)cc1	-2.0	-0.2	31.4*	23.2	11.1	16.0
C=CCNC(=O)c1onc(CSc2ccc(F)cc2)c1C(=O)O	4.7	7.5	4.3	6.2	-1.0	·
N#CCN1CCC(c2cc(-c3ccco3)n[nH]2)CC1	-3.4	3.1	57.0*	5.3	1.5	3.0
O=C(C1CCN(C2CC(=O)N(c3ccc(F)cc3)C2=O)CC1)N1CCOCC1 (stereo unspecified)	-8.5	1.4	46.1*	-2.7	-0.2	3.1
Nc1ncnc(Sc2ncccn2)c1[N+](=O)[O-]	-0.6	4.9	53.4*	-5.4	-1.5	15.8
C[C@H](CO)N1C[C@H](C)[C@@H](CN(C)S(=O)(=O)c2cccs2)Oc2ccc(NC(=O)Nc3ccc4c(c3)OCO4)cc2C1=O	13.8	-4.0	1.9	10.5	-1.4	·
COc1ccc(NC(=O)Nc2ccc3c(c2)N(C)C(=O)CS3)cc1OC	7.1	-3.5	0.2	2.0	1.3	·
O=C(NCc1ccccc1Cl)C1CCC(CNS(=O)(=O)c2cccc3cccnc23)CC1 (stereo unspecified)	-0.7	·	16.7	20.3	5.2	·
COc1ccccc1C(=O)N/C(=C/c1ccco1)C(=O)Nc1cccc(C(=O)O)c1	3.7	6.1	27.6*	16.2	16.5	8.0
O=C(NC1CCCCN(Cc2cccc(Cl)c2)C1=O)c1ccc(Cl)cc1Cl (stereo unspecified)	-4.3	·	5.9	4.3	-10.2	·
Cc1ccc(-n2c(CCC(=O)O)ccc2-c2cccs2)cc1C	1.8	-4.5	32.0*	19.2	-0.3	4.0
Cc1cccc2cc3c(N)c(C(=O)N4CCc5ccccc54)sc3nc12	-0.4	0.6	30.7*	16.7	9.4	4.2
O=S(=O)(N[C@@H]1CCCC[C@H]1N1CCOCC1)c1ccc(Cl)cc1	-0.8	·	0.8	·	2.9	·
COC(=O)[C@]12C[C@H](CC(=O)NCc3cccs3)C(=O)N(Cc3ccc(Cl)cc3Cl)C1=C[C@H](COCc1ccccc1)O[C@@H]2C	0.2	·	-0.8	8.5	-10.0	·
COc1ccc(NC(=O)C(c2ccc(OC)cc2)n2c(=O)c(-c3ccco3)nc3ccccc32)cc1 (stereo unspecified)	-16.1	-1.0	2.2	17.0	-18.1	·
COc1cccc(-c2nc(CS(=O)CC(=O)NC3CCCCC3)c(C)o2)c1 (stereo unspecified)	-6.7	-1.5	5.0	-0.2	8.0	·
N=c1c(C(=O)NC2CCCCC2)cc2c(=O)n3ccccc3nc2n1Cc1ccccc1	1.2	-0.6	-0.4	4.0	9.4	·
S=c1cnc2ccccc2[nH]1	2.0	10.2	40.4*	1.9	7.1	13.6
O=C(Cc1ccc(Cl)c(Cl)c1)Nc1ccc(S(=O)(=O)Nc2ccon2)cc1	-10.1	·	3.9	29.9	-7.9	·
c1ccc(CN2CCC3(CC2)Nc2ccccc2S3)cc1	9.2	-5.4	54.4*	-2.8	4.4	-3.4
CN1C(=O)c2cc(NC(=O)Nc3ccccc3)ccc2OC[C@H]2O[C@@H](CC(=O)NC3CCC3)CC[C@@H]21	-2.0	·	6.8	4.2	12.3	·
Cc1ccc(CN2CCCCC(NC(=O)c3cccc([N+](=O)[O-])c3)C2=O)cc1 (stereo unspecified)	0.3	·	-2.4	4.2	1.7	·
SMILES	SIAE primary	TCR CD3 inh	PRMT1 FP inh	rCAG binder	ABHD4 inh	PRMT1 inh conf
Cc1cc(S(=O)(=O)Nc2ccc(N3CCOCC3)cc2)ccc1Br	9.5	5.1	28.9*	4.0	0.9	3.5
COc1ccc(C(=O)NNC(=O)c2ccc3ccccc3c2)cc1	-4.1	4.6	0.3	0.9	-3.0	·
Cc1cc(Br)cn2c(Cc3ccsc3)c(-c3ccco3)nc12	0.3	-0.7	27.2*	14.6	11.1	12.1
O=C(/C=C/c1ccco1)NC(=S)Nc1cccc(C(=O)O)c1	8.9	4.9	34.3*	24.2	24.9	29.5*
Cc1ccc(/C=N/n2cc(-c3ccccc3)[nH]c2=S)s1	-1.3	-6.1	27.8*	6.9	7.3	15.7
CCCNC(=O)C[C@H]1CC[C@H]2[C@@H](COc3ccc(NC(=O)c4cncs4)cc3C(=O)N2C)O1	2.3	·	3.0	0.4	18.3	·
COC(=O)Cc1c(O)ccn(CCc2c[nH]c3ccccc23)c1=O	0.5	5.8	-5.8	-8.8	2.2	·
Cc1ccc(CS(=O)(=O)c2ncc(Cl)c(C(=O)Nc3ccc(OC(F)F)cc3)n2)cc1	10.7	-0.5	29.2*	5.1	-16.4	21.4*
O=C(N/N=C/c1ccc([N+](=O)[O-])cc1)c1cccs1	-6.0	-4.4	-0.9	3.4	0.2	·
COc1ccc(-c2cccc(NS(=O)(=O)c3ccc([N+](=O)[O-])cc3)c2)nn1	4.1	5.9	0.9	14.7	4.3	·
O=C(NC1CCCCN(Cc2cccc(Cl)c2)C1=O)c1ccccn1 (stereo unspecified)	-1.4	·	2.9	0.8	3.6	·
CCC(c1nnnn1-c1ccc2c(c1)OCCO2)N1CCN(c2ncccc2C(F)(F)F)CC1 (stereo unspecified)	0.9	7.7	-1.1	-0.5	-9.1	·
Fc1ccc(Nc2cncc(-c3ccsc3)c2)cc1Cl	-2.6	-4.8	25.5*	7.2	4.0	1.8
CN(c1ccccc1)S(=O)(=O)c1ccc(C(=O)Nc2nnc(C3CC3)o2)cc1	-9.2	-3.6	4.4	0.2	-1.1	·
O=C(CCSc1ccc(Cl)cc1)c1cccs1	0.1	0.2	48.5*	0.2	-9.9	43.1*
CC(=O)c1cccc(NC(=O)/C(=C/c2ccco2)NC(=O)c2ccco2)c1	-3.6	0.8	45.6*	24.2	-4.6	26.6*
O=C(CC1S/C(=N/N=C/c2cccs2)NC1=O)Nc1ccc(Cl)cc1 (stereo unspecified)	-14.4	-0.3	-0.9	24.0	-4.8	·
CC1(C)CC(NC(=O)COc2ccc(Cl)cc2Cl)CC(C)(C)N1	3.9	1.1	-0.5	2.6	-2.7	·
CCOC(=O)CNC(=O)CSc1nc(Cc2cccs2)nc2ccccc12	-3.6	-0.6	27.0*	7.6	4.2	22.3*
C=C1CC[C@@H]2[C@](C)(CO)[C@H](O)CC[C@@]2(C)[C@@H]1C/C=C1/C(=O)OCC1O (stereo partly specified)	-3.2	-7.2	2.4	0.5	-2.8	·
CS(=O)(=O)N1N=C(c2cccs2)CC1c1ccco1 (stereo unspecified)	0.0	-3.0	41.1*	7.2	2.1	4.1
Oc1ccc(/C=N/n2cc(-c3ccccc3)[nH]c2=S)cc1	-5.0	0.5	44.2*	9.3	-8.4	23.5*
O=C(O)/C=C\C(=O)Nc1ccccc1C(=O)N1CCC(O)(c2ccc(Cl)cc2)CC1	4.1	-0.3	28.8*	-1.9	5.0	-5.8
